From ChEMBL document CHEMBL2434964, “Novel 1H-pyrrolo[2,3-b]pyridine derivative nortopsentin analogues: synthesis and antitumor activity in peritoneal mesothelioma experimental models” (J Med Chem, 2013)
Active and inactive are the calls of the source. The rule behind the calls is not given here.

Tests used:
Meso2 [1] = assay: Induction of apoptosis in human Meso2 cells assessed as increase in caspase 3 activation at 4 to 8 uM hrs by DEVD-pNA substrate-based spectrofluorometric analysis relative to control; type: functional, cell-based
Meso2 [2] = assay: Induction of apoptosis in human Meso2 cells assessed as chromatin condensation at IC50 by fluorescence microscopy relative to control; type: functional, cell-based; conditions: TDE = time-dependent effect
[3] = Cytotoxicity against human W138 cells assessed as growth inhibition after 72 hrs by MTS assay; type: cell-based; conditions: WI-38, 72 h
Procedure, shortened: (§1)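 Log-phase cells, 4500 per well, plated 24 h, then given 0.1–100 μM compound for 72 h; vehicle (DMSO) controls. MTS read-out at 490 nm as % of DMSO-treated cells. IC50 taken graphically from the dose-response curve. Eight replicates; mean ± SD of at least three independent experiments.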

[4] = Cell cycle arrest in human Meso2 cells assessed as reduction of cells at G1 phase at IC50 after 48 to 72 hrs by propidium iodide staining-based FACS-flow cytometry relative to control; type: functional
[5] = Antitumor activity against human STO cells xenografted in athymic nude mouse assessed as tumor volume inhibition at 50 mg/kg, ip qd for 4 to 5 days per week for 3 weeks measured on day 17 post dose; type: functional; conditions: route intraperitoneal
Procedure, shortened: (§2)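 Female athymic Swiss nude mice, 8-10 weeks old; 10⁷ exponentially growing STO cells injected s.c. into right flank. Dosing i.p. qdx4-5/wx3w, starting the day after cell injection. Tumor volume = d²xD/2. TVI% = 100-(mean TV treated/mean TV control x 100), read 17 days after end of treatment (day 35). Two-tailed Student's t test.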

STO [6] = assay: (§3) Cytotoxicity against human STO cells assessed as growth inhibition after 72 hrs by MTS assay; type: functional, cell-based; procedure, shortened: as §1
[7] = as §3; type: functional, cell-based; procedure, shortened: as §1
[8] = molecular target: Cyclin-dependent kinase 1/cyclin B1 (Homo sapiens) (UniProt P06493+P14635); assay: Inhibition of CDK1/cyclin B in human STO cells using histone H1 as substrate assessed as histone H1 phosphorylation preincubated at IC50 by immunoprecipitate-based densitometric analysis; type: cell-based; conditions: TDE = time-dependent effect
Procedure, shortened: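 STO cells exposed at IC50 for 24, 48 and 72 h, with DMSO controls. Lysates immunoprecipitated with anti-cyclin B1, 4 h at 4°C. Precipitates incubated 20 min at 30°C with 3 μg histone H1, MgCl₂, cold ATP and [γ32P]ATP, pH 7.5. Products run on 12% SDS gel and quantified by densitometry as % of DMSO control.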

[9] = Cell cycle arrest in human STO cells assessed as accumulation at G2/M phase at IC50 after 48 hrs by propidium iodide staining-based FACS-flow cytometry relative to control; type: functional
[10] = Cell cycle arrest in human STO cells assessed as increase in sub-G1 phase accumulation at IC50 after 72 hrs by propidium iodide staining-based FACS-flow cytometry relative to control; type: functional
Mus musculus [11] = assay: Toxicity in athymic nude mouse xenografted with human STO cells assessed as body weight loss at 50 mg/kg, ip qd for 4 to 5 days per week for 3 weeks measured on day 17 post dose; type: organism-based; set-up: dose 50 mg/kg, route intraperitoneal; conditions: in vivo
Procedure, shortened: (§4)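 Female athymic Swiss nude mice bearing s.c. STO flank xenografts (10⁷ cells). Dosing i.p. qdx4-5/wx3w, starting the day after cell injection. Toxicity recorded as % body weight loss and lethal toxicity. Deaths in treated mice before the first control death were counted as toxic.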

[12] = molecular target: Glycogen synthase kinase-3 beta (Homo sapiens, UniProt P49841); assay: Inhibition of human GSK-3 beta after 30 mins by fluorescence assay
Procedure, shortened: (§5)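 Recombinant kinases (CDK1/cyclin B; GSK3β) in Omnia fluorescence assay with peptide substrate, ATP and DTT in kinase buffer, run 30 min at 30°C. Compound range 0.05-50 μM. Fluorescence read at ex 360/em 485 nm. IC50 taken graphically; mean ± SD of three independent experiments.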

[13] = Cell cycle arrest in human Meso2 cells assessed as increase in sub-G1 phase accumulation at IC50 after 72 hrs by propidium iodide staining-based FACS-flow cytometry relative to control; type: functional
Mus musculus [14] = assay: Toxicity in athymic nude mouse xenografted with human STO cells assessed as mortality at 50 mg/kg, ip qd for 4 to 5 days per week for 3 weeks measured on day 17 post dose; type: organism-based; set-up: dose 50 mg/kg, route intraperitoneal; conditions: in vivo
Procedure, shortened: (§6)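 Female athymic Swiss nude mice, 8-10 weeks old, given 10⁷ exponentially growing STO cells s.c. in the right flank. Dosing i.p. qdx4-5/wx3w, starting the day after cell injection. Toxicity was scored as body weight loss and lethal toxicity, reported as toxic deaths per treated group (n=8). Deaths in treated mice before the first control death were counted as toxic.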

STO [15] = assay: Induction of apoptosis in human STO cells assessed as DNA fragmentation at IC50 by fluorescence microscopy relative to control; type: functional, cell-based; conditions: TDE = time-dependent effect
STO [16] = assay: Induction of apoptosis in human STO cells assessed as chromatin condensation at IC50 by fluorescence microscopy relative to control; type: functional, cell-based; conditions: TDE = time-dependent effect
Meso2 [17] = assay: Induction of apoptosis in human Meso2 cells assessed as increase in caspase 3 activation at 4 to 8 uM hrs by DEVD-pNA substrate-based spectrofluorometric analysis in presence of paclitaxel; type: functional, cell-based
Meso2 [18] = assay: Potentiation of paclitaxel-induced cytotoxicity in human Meso2 cells assessed as inhibition of cell survival at 2 to 8 uM after 72 hrs by MTS assay; type: functional, cell-based
Procedure, shortened: (§7)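 Paclitaxel given for 24 h, then test compound added for 72 h more. Fixed paclitaxel:compound ratios were 1:100 in STO and 1:333 in MesoII. Survival by MTS at 490 nm. Expected additive effect taken as the product of single-agent effects. Interaction scored by Chou–Talalay combination index (<1 synergy).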

[19] = Cell cycle arrest in human STO cells assessed as accumulation at G2/M phase at IC50 after 72 hrs by propidium iodide staining-based FACS-flow cytometry relative to control; type: functional
STO [20] = assay: Induction of apoptosis in human STO cells assessed as increase in caspase 3 activation at 0.3 to 0.6 uM hrs by DEVD-pNA substrate-based spectrofluorometric analysis relative to control; type: functional, cell-based
STO [21] = assay: Potentiation of paclitaxel-induced cytotoxicity in human STO cells assessed as inhibition of cell survival at 0.15 to 0.6 uM after 72 hrs by MTS assay; type: functional, cell-based; procedure, shortened: as §7
[22] = Cell cycle arrest in human STO cells assessed as reduction of cells at G1 phase at IC50 after 48 to 72 hrs by propidium iodide staining-based FACS-flow cytometry relative to control; type: functional
[23] = Cell cycle arrest in human Meso2 cells assessed as accumulation at G2/M phase at IC50 after 48 hrs by propidium iodide staining-based FACS-flow cytometry relative to control; type: functional
STO [24] = assay: Induction of apoptosis in human STO cells assessed as inhibition of survivin phosphorylation at Thr34 at IC50 by Western blotting analysis; type: functional, cell-based
[25] = molecular target: Cyclin-dependent kinase 1/cyclin B1 (Homo sapiens, UniProt P06493); assay: Inhibition of human recombinant CDK1/cyclin B after 30 mins by fluorescence assay; type: protein-complex assay; procedure, shortened: as §5
[26] = (§8) Cytotoxicity against human cells Meso2 assessed as growth inhibition after 72 hrs by MTS assay; type: functional, cell-based; conditions: Meso2, 72 h; procedure, shortened: as §1
Homo sapiens = organism: Homo sapiens; assay: as §8; type: functional, cell-based; procedure, shortened: as §1
[27] = Cell cycle arrest in human Meso2 cells assessed as accumulation at G2/M phase at IC50 after 72 hrs by propidium iodide staining-based FACS-flow cytometry relative to control; type: functional
Meso2 [28] = assay: Induction of apoptosis in human Meso2 cells assessed as DNA fragmentation at IC50 by fluorescence microscopy relative to control; type: functional, cell-based; conditions: TDE = time-dependent effect
STO [29] = assay: Induction of apoptosis in human STO cells assessed as increase in caspase 3 activation at 0.3 to 0.6 uM hrs by DEVD-pNA substrate-based spectrofluorometric analysis in presence of paclitaxel; type: functional, cell-based
[30] = Antitumor activity against human STO cells xenografted in athymic nude mouse assessed as tumor volume inhibition at 25 mg/kg, ip qd for 4 to 5 days per week for 3 weeks measured on day 17 post dose; type: functional; conditions: route intraperitoneal; procedure, shortened: as §2
Mus musculus [31] = assay: Toxicity in athymic nude mouse xenografted with human STO cells assessed as mortality at 25 mg/kg, ip qd for 4 to 5 days per week for 3 weeks measured on day 17 post dose; type: organism-based; set-up: dose 25 mg/kg, route intraperitoneal; conditions: in vivo; procedure, shortened: as §6
[32] = Induction of apoptosis in human Meso2 cells assessed as increase in caspase 3 activation at IC80 after 72 hrs by DEVD-pNA substrate-based spectrofluorometric analysis relative to control; type: functional
Procedure, shortened: (§9)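 Cells exposed 72 h at IC80, with 1% (v/v) DMSO controls. Caspase-9 activity read as LEHD-pNA cleavage and caspase-3 as DEVD-pNA cleavage, by spectrofluorometry (ex 380 nm/em 460 nm), reported as rfu. Mean ± SD of at least three experiments.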

Mus musculus [33] = assay: Toxicity in athymic nude mouse xenografted with human STO cells assessed as body weight loss at 25 mg/kg, ip qd for 4 to 5 days per week for 35 days measured on day 17 post dose; type: organism-based; set-up: dose 25 mg/kg, route intraperitoneal; conditions: in vivo, in the assay text read “for 3 weeks measured on day 35” for “for 35 days measured on day 17 post dose”; procedure, shortened: as §4
[34] = Induction of apoptosis in human Meso2 cells assessed as increase in caspase 9 activation at IC80 after 72 hrs by LEHD-pNA substrate-based spectrofluorometric analysis relative to control; type: functional; procedure, shortened: as §9
[35] = Induction of apoptosis in human STO cells assessed as increase in caspase 9 activation at IC80 after 72 hrs by LEHD-pNA substrate-based spectrofluorometric analysis relative to control; type: functional; procedure, shortened: as §9
[36] = Induction of apoptosis in human STO cells assessed as increase in caspase 3 activation at IC80 after 72 hrs by DEVD-pNA substrate-based spectrofluorometric analysis relative to control; type: functional; procedure, shortened: as §9
Meso2 [37] = assay: Induction of apoptosis in human Meso2 cells assessed as increase in caspase 3 activation at 12 to 24 […] hrs by DEVD-pNA substrate-based spectrofluorometric analysis relative to control; type: functional, cell-based
STO [38] = assay: Induction of apoptosis in human STO cells assessed as increase in caspase 3 activation at 3 to 6 nM hrs by DEVD-pNA substrate-based spectrofluorometric analysis relative to control; type: functional, cell-based

Chain of Cyclin-dependent kinase 1/cyclin B1 (Homo sapiens) (P06493 whole entry, looked up): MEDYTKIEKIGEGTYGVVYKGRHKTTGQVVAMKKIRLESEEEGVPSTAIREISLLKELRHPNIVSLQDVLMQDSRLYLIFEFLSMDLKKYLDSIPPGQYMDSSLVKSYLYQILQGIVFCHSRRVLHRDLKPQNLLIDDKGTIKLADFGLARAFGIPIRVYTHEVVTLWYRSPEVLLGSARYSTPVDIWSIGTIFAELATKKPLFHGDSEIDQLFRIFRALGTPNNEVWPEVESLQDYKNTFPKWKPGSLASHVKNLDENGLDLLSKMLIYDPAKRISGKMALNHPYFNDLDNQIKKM
Chain of Cyclin-dependent kinase 1/cyclin B1 (Homo sapiens) (P14635 whole entry, looked up): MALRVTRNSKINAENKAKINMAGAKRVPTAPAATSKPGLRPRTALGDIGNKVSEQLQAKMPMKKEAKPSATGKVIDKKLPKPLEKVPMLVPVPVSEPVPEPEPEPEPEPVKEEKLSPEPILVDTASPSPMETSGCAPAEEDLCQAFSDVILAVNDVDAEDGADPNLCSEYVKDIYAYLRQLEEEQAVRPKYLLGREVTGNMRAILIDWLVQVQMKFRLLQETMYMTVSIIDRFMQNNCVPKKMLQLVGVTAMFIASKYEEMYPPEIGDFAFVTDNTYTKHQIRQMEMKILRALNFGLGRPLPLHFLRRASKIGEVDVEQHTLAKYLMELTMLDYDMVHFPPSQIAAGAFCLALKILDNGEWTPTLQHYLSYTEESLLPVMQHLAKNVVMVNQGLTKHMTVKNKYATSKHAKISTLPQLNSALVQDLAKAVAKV
Chain of Cyclin-dependent kinase 1/cyclin B1 (P06493 whole entry): as the sequence (P06493 whole entry, looked up) above
Chain of Cyclin-dependent kinase 1/cyclin B1 (P14635 whole entry, further chain): as the sequence (P14635 whole entry, looked up) above
Chain of Glycogen synthase kinase-3 beta (P49841 whole entry): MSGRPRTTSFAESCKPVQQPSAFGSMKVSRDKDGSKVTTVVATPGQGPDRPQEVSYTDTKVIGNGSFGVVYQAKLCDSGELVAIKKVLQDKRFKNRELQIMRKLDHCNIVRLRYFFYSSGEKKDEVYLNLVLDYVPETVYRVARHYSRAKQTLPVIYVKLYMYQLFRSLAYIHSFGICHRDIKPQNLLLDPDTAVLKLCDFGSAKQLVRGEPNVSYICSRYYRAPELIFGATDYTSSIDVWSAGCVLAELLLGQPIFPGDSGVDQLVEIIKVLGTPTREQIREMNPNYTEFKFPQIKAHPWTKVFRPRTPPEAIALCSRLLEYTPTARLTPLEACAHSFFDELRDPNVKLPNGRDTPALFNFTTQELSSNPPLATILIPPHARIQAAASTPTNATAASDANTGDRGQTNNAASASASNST

Row | SMILES | Activity (Meso2 [2]) | IC50 [3] [µM] | Activity [4] | inhibition (STO [6]) | IC50 [7] [µM] | inhibition [8] | Activity [9] [%] | Activity [10] [%] | IC50 [12] [µM] | Activity [13] [%] | Activity (STO [15]) | Activity (STO [16]) | Activity [19] [%] | Activity [22] | Activity [23] [%] | inhibition (STO [24]) | IC50 [25] [µM] | IC50 [26] [µM] | inhibition (Homo sapiens) | Activity [27] [%] | other results
1 | Cn1cc(-c2csc(-c3c[nH]c4ccccc34)n2)c2cccnc21 | tde | > 100 | Active | Dose-dependent effect | 0.33 | tde | 33.3 | 25.8 | 40.2 | 19.9 | tde | tde | 41.9 | Active | 33.3 | Active | 0.75 | 4.11 | Dose-dependent effect | 41.9 | Activity (Meso2 [1]): Active; inhibition in vivo at 50 mg/kg [5]: 75%; Activity (Mus musculus [11]): 1%; Activity (Mus musculus [14]): Non-toxic; Activity (Meso2 [17]): Active; inhibition (Meso2 [18]): Active; Activity (STO [20]): Active; inhibition (STO [21]): Active; Activity (Meso2 [28]): tde; Activity (STO [29]): Active
2 | Cn1cc(-c2csc(-c3c[nH]c4ccc(F)cc34)n2)c2cccnc21 | – | 15.4 | – | Dose-dependent effect | 0.54 | – | – | – | – | – | – | – | – | – | – | – | – | 13.3 | Dose-dependent effect | – | –
3 | Cn1cc(-c2nc(-c3cn(C)c4ncccc34)cs2)c2ccccc21 | – | 18.8 | – | Dose-dependent effect | 0.61 | – | – | – | – | – | – | – | – | – | – | – | – | 16.8 | Dose-dependent effect | – | –
4 | Cn1cc(-c2nc(-c3cn(C)c4ncccc34)cs2)c2cc(F)ccc21 | tde | > 100 | Active | Dose-dependent effect | 0.43 | tde | 33.3 | 26.5 | 35.7 | 27.9 | tde | tde | 41.9 | Active | 33.3 | Active | 0.86 | 4.85 | Dose-dependent effect | 41.9 | inhibition in vivo at 25 mg/kg [30]: 58%; Activity (Mus musculus [31]): Non-toxic; fold change (FC) [32]: 7.8; Activity (Mus musculus [33]): 7%; fold change (FC) [34]: 11.9; fold change (FC) [35]: 12; Activity (Meso2 [28]): tde; fold change (FC) [36]: 10
5 | CC(=O)O[C@H]1C(=O)[C@@]2(C)[C@H]([C@H](OC(=O)c3ccccc3)[C@]3(O)C[C@H](OC(=O)[C@H](O)[C@@H](NC(=O)c4ccccc4)c4ccccc4)C(C)=C1C3(C)C)[C@]1(OC(C)=O)CO[C@@H]1C[C@@H]2O | – | – | – | – | – | – | – | – | – | – | – | – | – | – | – | – | – | – | – | – | Activity (Meso2 [37]): Active; Activity (STO [38]): Active
6 | Cn1cc(-c2nc(-c3c[nH]c4ncccc34)cs2)c2cc(F)ccc21 | tde | > 100 | Active | Dose-dependent effect | 0.49 | tde | 33.3 | 27.6 | 42.2 | 28.6 | tde | tde | 41.9 | Active | 33.3 | Active | 0.89 | 25.1 | Dose-dependent effect | 41.9 | inhibition in vivo at 25 mg/kg [30]: 73%; Activity (Mus musculus [31]): Non-toxic; Activity (Mus musculus [33]): 4%; Activity (Meso2 [28]): tde
